Source: ChEMBL document CHEMBL1156126, “Synthesis of some new pyrazolo[3,4-d]pyrimidine derivatives of expected anticancer and radioprotective activity” (Eur J Med Chem, 2010)
Converted amounts (≈) assume the structure as drawn.

Tests used:
[1] = Antitumor activity against mouse EAC assessed as non viable cells at 50 ug/ml after 2 hrs by trypan blue exclusion assay; type: functional, Ehrlich
Method in brief: (§1)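 EAC cells aspirated from ascitic fluid of preinoculated mice (line maintained by weekly i.p. transplantation), suspended in saline at 2.5×10⁶/ml. Compounds dissolved in DMSO:saline 0.7:0.3 at 1, 0.75, 0.5, 0.25 mg/ml stocks; 0.1 ml added to 0.8 ml saline plus 0.1 ml cells. Incubation 37 °C, 2 h; non-viable cells counted by trypan blue exclusion. IC50 taken from survival-versus-concentration curve.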

[2] = Antitumor activity against mouse EAC assessed as non viable cells at 100 ug/ml after 2 hrs by trypan blue exclusion assay; type: functional, Ehrlich; method in brief: as §1
[3] = Antitumor activity against mouse EAC after 2 hrs by trypan blue exclusion assay; type: functional, cell-based; conditions: Ehrlich; method in brief: as §1
[4] = Antitumor activity against mouse EAC assessed as non viable cells at 25 ug/ml after 2 hrs by trypan blue exclusion assay; type: functional, Ehrlich; method in brief: as §1
[5] = Antitumor activity against mouse EAC assessed as non viable cells at 75 ug/ml after 2 hrs by trypan blue exclusion assay; type: functional, Ehrlich; method in brief: as §1
[6] = system: Mus musculus; experiment: Radioprotective activity in 6Gy gamma irradiated Swiss albino mouse assessed as reduction in gamma irradiation-induced lipid peroxidation at 150 mg/kg, ip administered as 3 doses in alternative days up to 7 days pretreated 30 mins before gamma-irradiation relative to control; type: functional; parameters: scale not given: the % may be the effect or the level left; conditions: route intraperitoneal
[7] = system: Mus musculus; experiment: Radioprotective activity in 6 Gy gamma irradiated Swiss albino mouse assessed as change blood superoxide dismutase activity at 150 mg/kg, ip administered as 3 doses in alternative days up to 7 days relative to control; type: functional; conditions: route intraperitoneal
[8] = system: Mus musculus; experiment: Radioprotective activity in 6Gy gamma irradiated Swiss albino mouse assessed as increase in blood glutathione content at 150 mg/kg, ip administered as 3 doses in alternative days up to 7 days relative to control; conditions: route intraperitoneal
[9] = system: Mus musculus; experiment: Radioprotective activity in 6Gy gamma irradiated Swiss albino mouse assessed as reduction in gamma irradiation-inhibited blood glutathione content at 150 mg/kg, ip administered as 3 doses in alternative days up to 7 days pretreated 30 mins before gamma-irradiation relative to control; type: functional; parameters: scale not given: the % may be the effect or the level left; conditions: route intraperitoneal
[10] = system: Mus musculus; experiment: Radioprotective activity in 6Gy gamma irradiated Swiss albino mouse assessed as […] at 150 mg/kg, ip administered as 3 doses in alternative days up to 7 days pretreated 30 mins before gamma-irradiation relative to control; type: functional; conditions: route intraperitoneal
Method in brief: (§2)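 Female Swiss albino mice (25–30 g), 10 per group. Test agent was suspended in carboxymethylcellulose and given ip every other day, 3 injections over 7 days, each 30 min before whole-body gamma irradiation (Cs-137, 6 Gy, 0.86 Gy/min). Groups were untreated, CMC, radiation-only and drug-only. Survival is the percentage of animals alive 7 days after the radiation dose.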

[11] = system: Mus musculus; experiment: Radioprotective activity in 6 Gy gamma irradiated Swiss albino mouse assessed as change in gamma irradiation-induced blood superoxide dismutase activity at 150 mg/kg, ip administered as 3 doses in alternative days up to 7 days pretreated 30 mins before gamma-irradiation relative to control; type: functional; conditions: route intraperitoneal
[12] = system: Mus musculus; experiment: Radioprotective activity in 6Gy gamma irradiated Swiss albino mouse assessed as survival at 150 mg/kg, ip administered as 3 doses in alternative days up to 7 days relative to control; type: functional; conditions: route intraperitoneal; method in brief: as §2
[13] = system: Mus musculus; experiment: Radioprotective activity in 6Gy gamma irradiated Swiss albino mouse assessed as reduction in lipid peroxidation at 150 mg/kg, ip administered as 3 doses in alternative days up to 7 days relative to control; type: functional; parameters: scale not given: the % may be the effect or the level left; conditions: route intraperitoneal

`Nn1c(=O)[nH]c2c(cnn2-c2ccccc2)c1=O` gave an Activity [1] of 20%, an Activity [2] of 50% and an IC50 [3] of 100 µg/mL (≈ 411 µM). For the same compound, the Activity [4] was 10% and the Activity [5] was 30%.
With `O=c1c2cnn(-c3ccccc3)c2nc2ocnn12` the Activity [1] was 0%, the Activity [2] was 0% and the IC50 [3] was > 100 µg/mL. The Activity [4] was 10% and the Activity [5] was 0%.
With `O=c1oc2nc3c(cnn3-c3ccccc3)c(=O)n2c2ccccc12` the Activity [1] was 10%, the Activity [2] was 30% and the IC50 [3] was > 100 µg/mL. It also gave an Activity [4] of 10% and an Activity [5] of 30%.
Compound `O=c1c2cnn(-c3ccccc3)c2ncn1Cc1ccccc1` has an Activity [1] of 10%, an Activity [2] of 80% and an IC50 [3] of 90 µg/mL (≈ 298 µM). It also gave an Activity [4] of 10% and an Activity [5] of 20%.
In the case of `CSC(=NS(=O)(=O)c1ccc(Nc2nn3c(=O)c4cnn(-c5ccccc5)c4nc3o2)cc1)SC`, the Activity [1] is reported as 10%, the Activity [2] is reported as 20% and the IC50 [3] is reported as > 100 µg/mL. The Activity [4] was 10% and the Activity [5] was 10%.
For `O=C1/C(=C/c2ccccc2)N=C(c2ccccc2)N1n1cnc2c(cnn2-c2ccccc2)c1=O`, the Activity [1] was 0%, the Activity [2] was 0% and the IC50 [3] was > 100 µg/mL. It also gave an Activity [4] of 10% and an Activity [5] of 0%.
For `O=c1c2cnn(-c3ccccc3)c2nc2[nH]c3ccccc3n12`, the Activity [1] was 0%, the Activity [2] was 0% and the IC50 [3] was > 100 µg/mL. The Activity [4] was 10% and the Activity [5] was 0%.
Work on `Nn1cnc2c(cnn2-c2ccccc2)c1=S` yielded an Activity [1] of 10%, an Activity [6] of -6.19% and an Activity [7] of -2.04%. For the same compound, the Activity [8] was 4.95%, the Activity [9] was 9.63% and the Activity [10] was 100%. The Activity [2] was 10%, the IC50 [3] was > 100 µg/mL and the Activity [11] was -9.3%. The Activity [12] was 100%, the Activity [4] was 10% and the Activity [5] was 10%. The Activity [13] was 5.33%.
In the case of `S=c1nc2c3cnn(-c4ccccc4)c3ncn2[nH]1`, the Activity [1] is reported as 10%, the Activity [2] is reported as 30% and the IC50 [3] is reported as > 100 µg/mL. It also gave an Activity [4] of 10% and an Activity [5] of 10%.
With `COc1cccc2c1C(=O)c1c(O)c3c(c(O)c1C2=O)C[C@@](O)(C(=O)CO)C[C@@H]3O[C@H]1C[C@H](N)[C@H](O)[C@H](C)O1` [DOXORUBICIN] the Activity [1] was 55%, the Activity [2] was 100% and the IC50 [3] was 52 µg/mL (≈ 95.7 µM). For the same compound, the Activity [4] was 20% and the Activity [5] was 75%.
